NR2E3 ag-1 = human photoreceptor-specific nuclear receptor agonism. Q9Y5X4. CHO-S Gal4-NCOR/VP16-NR2E3 two-hybrid, luciferase. inhibition of corepressor binding, % at 3.98 µM. hit rate 0.35% among 360,000. AID 602229;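 active = inhibition above the mean of all tested compounds plus 3 SD, cut at about 70% in these data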;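 note: 0% = DMSO with NR2E3 transfected cells and 100% = cells lacking NR2E3 construct; higher means lower luciferase signal from less NR2E3 corepressor binding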
Target sequence (Q9Y5X4 whole entry, looked up, the tested form may be a part): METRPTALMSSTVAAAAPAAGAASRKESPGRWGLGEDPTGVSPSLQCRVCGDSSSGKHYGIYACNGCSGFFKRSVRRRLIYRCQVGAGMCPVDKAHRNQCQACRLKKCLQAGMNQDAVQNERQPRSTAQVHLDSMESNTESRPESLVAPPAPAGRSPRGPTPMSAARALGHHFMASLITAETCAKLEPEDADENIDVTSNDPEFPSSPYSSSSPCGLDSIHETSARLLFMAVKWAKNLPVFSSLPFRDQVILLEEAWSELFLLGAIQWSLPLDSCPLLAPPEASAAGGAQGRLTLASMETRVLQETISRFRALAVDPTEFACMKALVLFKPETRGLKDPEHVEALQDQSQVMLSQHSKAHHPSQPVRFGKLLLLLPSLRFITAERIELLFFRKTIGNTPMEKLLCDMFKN
Jurkat NFkB inh = lowers PMA/ionomycin-induced NF-kB signal in Jurkat cells; inhibition, % at 4 µM; PMA/ionomycin-induced NF-kB luciferase reporter, luminescence; hit rate 0.53% among 330,000; in the data active = inhibition above about 50%
NR2E3 ag-2 = agonists of human nuclear receptor NR2E3; inhibition of corepressor binding, % at 4.78 µM; hit rate 0.12% among 320,000; GST-NR2E3/biotin-RetCOR TR-FRET, 1536-well; AID 2300; Q9Y5X4;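 active = percent inhibition above the cutoff of mean plus 3 SD of all tested compounds, set per screening campaign, cut at about 20% in these data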;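 note: 0% = DMSO wells and 100% = biotin wells as full block of FRET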
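Material: NR2E3–RetCOR corepressor complex / Incubation: Compound–protein incubation for 5 h at 4 °C / Dosing: compound at 4.8 µM, single dose / Detection: time-resolved FRET / Benchmarks: high control biotin, low control 0.6% DMSO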
697 NFkB inh = lowers PMA/ionomycin-induced NF-kB signal in 697 B cells | 697 B-cell NF-kB luciferase reporter, 16 h | inhibition, % at 4 µM | hit rate 0.33% among 330,000 | AID 435022; in the data active = inhibition above about 35%
GalR3 antag = blocks the human galanin receptor 3 | O60755 | HEK293 GalR3-CNG cAMP membrane potential fluorescence; galR3 body fused to GalR1 C-terminus | inhibition, % at 3 µM | hit rate 0.44% among 360,000;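 active = inhibition above the screen-wide average plus 3 SD, cut at about 13% in these data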;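 note: forskolin and galanin both at EC90 stimulate the cells; cAMP rise reported by CNG channel membrane potential dye signal; 0% = forskolin plus galanin with DMSO and 100% = forskolin alone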
JMJD2C inh = human JMJD2C demethylase inhibition | AID 2099 | inhibition, % at 2.35 µM | hit rate 0.069% among 330,000 | GST-JMJD2C(1-420) H3K9me3 demethylation, DELFIA europium | Q9H3R0;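 active = more than half of a compound's replicate wells show inhibition beyond 50%, single wells judged on their own value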;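 note: signal counts dimethyl H3K9 product captured on neutravidin plate; 0% = median of DMSO wells and 100% = 0.3 times that DMSO median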
Jurkat NFkB conf = inhibitors of the PMA/ionomycin-induced NF-kB reporter in Jurkat cells, retest | Jurkat NF-kB luciferase, 16 h | inhibition, % at 4 µM | hit rate 27% among 2,700 | shares compounds with Jurkat NFkB inh;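 active = inhibition reaching about 45% at 4 µM in either replicate, limit read from the data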;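 note: plate controls were PMA/ionomycin stimulated DMSO wells for no effect and unstimulated DMSO wells for full effect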
Numbers without * were called inactive; . = no result given. Rows were chosen to be rich in hits. Some 1.5% of all compounds tested hit in one or more screens of this group.

SMILES	NR2E3 ag-1	Jurkat NFkB inh	NR2E3 ag-2	697 NFkB inh	GalR3 antag	JMJD2C inh	Jurkat NFkB conf
CC(=O)c1sc2c(c1OC(=O)c1ccc(Cl)cc1Cl)c(=O)n(-c1ccccc1)c(=S)n2-c1ccccc1	-38	69*	8	-15	-12	3	87*
N/C(=C\C(=O)c1cc(Cl)ccc1O)C(Cl)(Cl)Cl	-11	64*	3	-98	-1	26	22
Cc1ccccc1Nc1nc(N)nc(COC(=O)c2cccn2C)n1	-102	-51	4	-57	1	13	.
O=C(CSc1ncnc2ccccc12)c1cccs1	-85	-157	2	-70	1	-15	-62
CC(NC(=O)OC(C)(C)C)C(=O)NC(CCC(=O)OCc1ccccc1)C(N)=O (stereo not drawn)	20	-6	1	12	-2	7	.
O=[N+]([O-])c1ccc(CN2CCN(c3ccc([N+](=O)[O-])cc3)CC2)cc1	-1	60*	-1	-15	-13	-2	21
CCOc1ccccc1C(=O)Nc1ccc2nc(N3CCN(c4ncccn4)CC3)cc(C)c2c1	.	70*	0	-49	.	9	44
NC(c1cccc(F)c1)c1nc(-c2ccc(Cl)cc2)cs1 (stereo not drawn)	-25	.	.	.	-5	.	.
O=C(Nc1c2c(nn1-c1ccccc1)CS(=O)C2)c1ccco1 (stereo not drawn)	-9	11	-1	22	2	-5	.
Cn1c(CCNC(=O)c2ccccc2F)nnc1SCC(=O)Nc1nncs1	-14	19	4	4	-11	-9	.
Cc1ccc2c(c1)N(CC(=O)NCCCN1CCOCC1)C(=O)C(C(C)C)O2 (stereo not drawn)	-32	-6	-4	-22	-6	11	.
COc1ccccc1CNC(=O)c1nn(C)c2c1CS(=O)(=O)c1ccccc1-2	-27	3	2	17	-7	-12	.
O=C(OCCOCCN=C1NS(=O)(=O)c2ccccc21)c1ccccc1Br	0	-11	0	1	-3	-15	.
O=C(O)c1ccc(N/N=C/c2ccc3nccnc3c2)cc1	28	60*	-13	20	3	7	18
CCCCCCOC(=O)CC1CC(C(C)=O)C1(C)C (stereo not drawn)	.	.	.	.	-4	.	.
CCOc1cc(CNCCc2ccc(S(N)(=O)=O)cc2)ccc1OCc1ccccc1	3	.	1	.	-8	-10	.
O=C1/C(=C\c2cccs2)Sc2ccc3ccccc3c21	-115	-157	1	-155	-6	-4	-91
Cc1ccc(S(=O)(=O)N2CCCCC2)cc1NC(=O)Cc1c[nH]c2ccccc12	15	66*	1	-79	-2	-22	21
CCC(=O)NC(c1ccc(C)cc1)c1ccc2cccnc2c1O (stereo not drawn)	0	55*	5	-6	-7	31	76*
CCC1=Nc2cc(C(=O)NCc3cccnc3)ccc2Sc2ccc(C)cc21	-26	56*	0	-21	-7	7	19
CC(=O)c1ccc(NC(=O)c2ccc([N+](=O)[O-])o2)cc1	1	16	.	10	-10	15	.
Cc1ccc(NC(=S)NCCC(c2ccccc2)c2ccccc2)c(C)c1	36	9	-2	16	-4	-5	.
CS(=O)c1nc(-c2ccc(Br)cc2)cc(-c2ccccc2)c1C#N (stereo not drawn)	8	93*	4	-188	-15	-1	91*
COc1cccc(/C=N/NC(=O)CNC(=O)c2cccnc2)c1O	-24	19	2	9	-7	-5	.
COc1cc(OC)cc(C(=O)/C=C2\Sc3ccccc3N2C)c1	-34	-33	7	-18	1	6	.
SMILES	NR2E3 ag-1	Jurkat NFkB inh	NR2E3 ag-2	697 NFkB inh	GalR3 antag	JMJD2C inh	Jurkat NFkB conf
COc1ccccc1N=C1SC(C(=O)Nc2cccc(Cl)c2Cl)C(N)=C1C(N)=O (stereo not drawn)	11	58*	1	-16	0	6	0
Cc1cccc(C)c1OCCNC(=O)C(=O)NCc1ccco1	10	67*	-1	-122	6	17	38
CNC(=O)c1ccc(Nc2nnc(-c3ccc(O)cc3)c3ccccc23)cc1	5	-4	1	-9	-8	-11	.
CCNC(=O)C1(C)CCN(C(=O)c2c(-c3ccccc3)noc2C)C1 (stereo not drawn)	4	.	.	.	-6	.	.
CC1Cc2cccc3c(O)c(C(=O)c4nn[nH]n4)c(=O)n1c23 (stereo not drawn)	0	8	1	2	3	-30	.
CCc1nc2ccc(C(=O)Nc3ccc(OC)c(OC)c3)cn2c1N(C)CCC(C)C	16	.	.	.	-3	.	.
O=C(OCc1nnc(-c2ccccc2)o1)c1cn(-c2ccccc2)nc1-c1ccccc1	7	-21	-1	5	-1	-26	.
CCCOC(=O)C(=O)NNc1ccccc1	26	8	-1	1	-2	-6	.
O=C(C1CCCCC1)N1CCN(c2ccnc3cc(Cl)ccc23)CC1	30	26	1	-7	-2	-24	.
C=C(C)COc1ccc(-c2[nH]ncc2-c2ccc(Br)cc2)c(O)c1	-30	59*	-3	-22	2	-1	8
Cc1cccc(C)c1NC(=O)CCCN1CC(C)OC(C)C1 (stereo not drawn)	-25	5	4	-10	5	9	.
O=C(Cn1c(=O)oc2ccccc21)Nc1ccc(F)cc1	12	-29	2	-29	2	-10	.
COc1ccc(CS(=O)(=O)/C(Cl)=C(/Cl)C(=O)Nc2ccc(OC)nc2)cc1	74*	81*	-3	-156	.	18	85*
Cc1cccc(NC(=O)c2ccccc2NC(=O)c2ccco2)c1	-1	0	1	-5	-3	-47	.
N#CCC(CNc1ncc(C(F)(F)F)cc1Cl)OC(=O)c1c(F)cccc1F (stereo not drawn)	-1	75*	-4	-3	-12	-3	21
Cc1ccc(CNC(=O)COC(=O)c2ccc(Cl)c(N)c2)cc1	-14	-4	2	4	-4	4	.
Cc1ccc(S(=O)(=O)Nc2ccsc2C#N)cc1	-16	1	4	18	-10	1	.
COc1cccc(C(=O)Nc2ccc(N3CCN(C(=O)c4cccs4)CC3)cc2)c1	-18	52*	-1	-79	-3	-2	14
Cc1cccc(C(=O)N[C@H](C(=O)Nc2nc3ccccc3[nH]2)C(C)C)c1	15	60*	3	-10	-3	.	37
COc1ccc(C)c2sc(N(CCCN(C)C)C(=O)c3ccc(S(=O)(=O)N4CCc5ccccc5C4)cc3)nc12	14	.	2	.	-7	-3	.
Cc1ccc(Cl)c(N/C=C/C(=O)c2ccccc2)c1	-169	-181	-2	-229	-8	12	-80

From PubChem BioAssay
